From ChEMBL document CHEMBL3102768, “Synthesis, biological evaluation and SAR of 3-benzoates of ingenol for treatment of actinic keratosis and non-melanoma skin cancer” (Bioorg Med Chem Lett, 2014)

Columns and labels:
[1] = Immunostimulatory activity in polymorphonuclear leukocytes (unknown origin) assessed as induction of oxidative burst after 40 mins by fluorescence assay relative to ingenol 3-angelate; format: functional
How it was run: (§1)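 PMN were isolated from fresh buffy coats. Cells were incubated 40 min at ambient temperature with titrated compound (top concentration 10 µM) pre-mixed with hydroethidine. Respiratory burst was read as fluorescence at ex 485/em 579 nm. EC50 is the concentration giving 50% of the maximum effect of ingenol 3-angelate; Emax is the maximal response relative to it.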

[2] = biological target: Protein kinase C delta type (Homo sapiens, UniProt Q05655); experiment: Activation of PKCdelta (unknown origin) after 40 mins
How it was run: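 In vitro PKCδ phosphorylation of a PKC peptide substrate, with 0.05 mg/mL phosphatidylserine and no diacylglycerol. Compounds were tested as a twelve-point semilog dilution series starting at 10 µM. The reaction was started with ATP and run 40 min at room temperature.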

Keratinocyte [3] = experiment: Induction of proimflammatory activity in human primary epidermal keratinocytes assessed as TNFalpha release after 6 hrs; format: functional, cell-based
How it was run: (§2)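 Adult log-phase primary epidermal keratinocytes were seeded at 10,000 cells/well. Cells were incubated with titrated compound for 6 h at 37 °C in 5% CO2. Secreted TNFα was measured by Meso Scale 4-spot cytokine plates. EC50 and Emax were referenced to the maximal response of ingenol 3-angelate.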

HeLa = experiment: Induction of necrosis in human HeLa cells assessed as remaining metabolic activity after 30 mins by resazurin dye-based assay; format: functional; conditions: 0.5 h, read-out: LC50 (the source's name)
How it was run: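 HeLa cells were exposed to increasing concentrations up to 400 µM for 30 min at 37 °C. Metabolic activity was then measured with a resazurin-based dye (PrestoBlue). LC50 is the concentration giving 50% loss of metabolic activity.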

Keratinocyte [4] = experiment: Induction of proimflammatory activity in human primary epidermal keratinocytes assessed as IL-8 release after 6 hrs; format: functional, cell-based
How it was run: as §2, with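 “IL8” for “TNFα”, “plates or by HTRF.” for “plates.”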

[5] = Chemical stability of the compound in aqueous buffer with less than 30% organic solvent assessed as compound recovery at pH 7.4 measured over 16 hrs by HPLC analysis; format: physicochemical; conditions: read-out: Drug recovery
How it was run: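 A DMSO stock was diluted into pre-heated (37 °C) aqueous buffer pH 7.4 to ≤30% v/v organic content. The solution was held at 37 °C in the HPLC autosampler and injected within 5 min, then repeatedly over 16 h. Recovery was taken from the decrease in compound peak area, with UV detection normally at 270 nm.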

[6] = Immunostimulatory activity in polymorphonuclear leukocytes (unknown origin) assessed as induction of oxidative burst after 40 mins by fluorescence assay; format: functional, cell-based; how it was run: as §1
Keratinocyte [7] = experiment: Induction of proimflammatory activity in human primary epidermal keratinocytes assessed as IL-8 release after 6 hrs relative to ingenol 3-angelate; format: functional
How it was run: as §2, with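 “IL8” for “TNFα”, “plates or by HTRF.” for “plates.”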

Keratinocyte [8] = experiment: Induction of proimflammatory activity in human primary epidermal keratinocytes assessed as TNFalpha release after 6 hrs relative to ingenol 3-angelate; format: functional; how it was run: as §2

Chain of Protein kinase C delta type (Q05655 whole entry): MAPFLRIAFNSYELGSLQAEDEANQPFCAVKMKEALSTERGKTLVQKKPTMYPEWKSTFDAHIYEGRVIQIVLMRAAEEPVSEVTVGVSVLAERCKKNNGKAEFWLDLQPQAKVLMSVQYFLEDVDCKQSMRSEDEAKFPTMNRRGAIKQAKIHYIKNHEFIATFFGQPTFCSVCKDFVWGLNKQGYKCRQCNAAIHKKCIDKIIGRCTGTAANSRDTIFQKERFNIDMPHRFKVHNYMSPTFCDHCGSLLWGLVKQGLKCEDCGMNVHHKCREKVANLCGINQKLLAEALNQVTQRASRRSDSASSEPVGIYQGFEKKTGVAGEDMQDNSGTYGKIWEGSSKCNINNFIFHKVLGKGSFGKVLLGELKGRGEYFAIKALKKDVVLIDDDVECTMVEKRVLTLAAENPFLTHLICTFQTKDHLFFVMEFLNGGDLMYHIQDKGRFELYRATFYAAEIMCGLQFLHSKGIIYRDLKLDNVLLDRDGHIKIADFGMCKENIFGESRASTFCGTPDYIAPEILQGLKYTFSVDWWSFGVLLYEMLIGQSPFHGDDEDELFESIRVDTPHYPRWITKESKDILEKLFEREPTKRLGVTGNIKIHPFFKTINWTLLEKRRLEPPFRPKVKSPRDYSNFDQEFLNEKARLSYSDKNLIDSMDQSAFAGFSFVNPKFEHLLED

| SMILES | Emax [1] | EC50 [2] | EC50 (Keratinocyte [3]) | CC50 (HeLa) | EC50 (Keratinocyte [4]) | remaining at 16 h [5] | EC50 [6] | Emax (Keratinocyte [7]) | Emax (Keratinocyte [8]) |
| --- | --- | --- | --- | --- | --- | --- | --- | --- | --- |
| CC1=C[C@]23C(=O)[C@@H](C=C(CO)[C@@H](O)[C@]2(O)[C@H]1OC(=O)c1ccccc1Br)[C@H]1[C@@H](C[C@H]3C)C1(C)C | 99% | 3.8 nM | 8.2 nM | 141000 nM | 2.3 nM | 44% | 4.3 nM | 93% | 96% |
| COc1ccccc1C(=O)O[C@H]1C(C)=C[C@]23C(=O)[C@@H](C=C(CO)[C@@H](O)[C@]12O)[C@H]1[C@@H](C[C@H]3C)C1(C)C | 107% | 25.7 nM | 38 nM | 220000 nM | 42 nM | 70% | 6.8 nM | 100% | 100% |
| CC1=C[C@]23C(=O)[C@@H](C=C(CO)[C@@H](O)[C@]2(O)[C@H]1OC(=O)c1ccccc1-c1ccccc1)[C@H]1[C@@H](C[C@H]3C)C1(C)C | 105% | 3.3 nM | 1.6 nM | 77000 nM | 1.5 nM | 77% | 16 nM | 87% | 91% |
| CC1=C[C@]23C(=O)[C@@H](C=C(CO)[C@@H](O)[C@]2(O)[C@H]1OC(=O)c1ccccc1Oc1ccccc1)[C@H]1[C@@H](C[C@H]3C)C1(C)C | 98% | 13.1 nM | 1.4 nM | 83000 nM | 1.1 nM | 80% | 9.4 nM | 87% | 86% |
| CC1=C[C@]23C(=O)[C@@H](C=C(CO)[C@@H](O)[C@]2(O)[C@H]1OC(=O)c1ccccc1Nc1ccccc1)[C@H]1[C@@H](C[C@H]3C)C1(C)C | 129% | 4.2 nM | 5 nM | 307000 nM | 3.7 nM | 58% | 11 nM | 103% | 120% |
| CNc1ccccc1C(=O)O[C@H]1C(C)=C[C@]23C(=O)[C@@H](C=C(CO)[C@@H](O)[C@]12O)[C@H]1[C@@H](C[C@H]3C)C1(C)C | 113% | 2.5 nM | 1 nM | 95000 nM | 0.79 nM | 68% | 6.7 nM | 99% | 134% |
| CC1=C[C@]23C(=O)[C@@H](C=C(CO)[C@@H](O)[C@]2(O)[C@H]1OC(=O)c1c(C)cccc1C)[C@H]1[C@@H](C[C@H]3C)C1(C)C | 123% | 10.8 nM | 83 nM | 97000 nM | 62 nM | > 95% | 13 nM | 66% | 61% |
| COc1cccc(OC)c1C(=O)O[C@H]1C(C)=C[C@]23C(=O)[C@@H](C=C(CO)[C@@H](O)[C@]12O)[C@H]1[C@@H](C[C@H]3C)C1(C)C | 116% | 156 nM | 57 nM | 400000 nM | 44 nM | > 95% | 84 nM | 107% | 113% |
| CC1=C[C@]23C(=O)[C@@H](C=C(CO)[C@@H](O)[C@]2(O)[C@H]1OC(=O)c1c(Cl)cccc1Cl)[C@H]1[C@@H](C[C@H]3C)C1(C)C | 123% | 19.8 nM | 278 nM | 59000 nM | 113 nM | > 95% | 21 nM | 45% | 42% |
| CC1=C[C@]23C(=O)[C@@H](C=C(CO)[C@@H](O)[C@]2(O)[C@H]1OC(=O)c1c(C)cccc1N)[C@H]1[C@@H](C[C@H]3C)C1(C)C | 117% | 8 nM | 12 nM | 146000 nM | 8.2 nM | > 95% | 8.6 nM | 118% | 108% |
| CC1=C[C@]23C(=O)[C@@H](C=C(CO)[C@@H](O)[C@]2(O)[C@H]1OC(=O)c1c(C)cccc1O)[C@H]1[C@@H](C[C@H]3C)C1(C)C | 125% | 13.4 nM | 98 nM | 199000 nM | 71 nM | > 95% | 9.4 nM | 105% | 156% |
